The results in this text go back to ChEMBL document CHEMBL1136605, “Synthesis and biological activities of novel beta-carbolines as PDE5 inhibitors” (Bioorg Med Chem Lett, 2003).

Experiment [1] addresses T1, cGMP-specific 3',5'-cyclic phosphodiesterase (Homo sapiens, UniProt O76074). Kind of experiment: Inhibition of PDE5 (Phosphodiesterase) from human corpus cavernosum. Put shortly: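 Enzyme was PDE5 from human corpus cavernosum. Compounds were serially diluted in 100% DMSO and added to assay buffer at 2% DMSO final. […] Ki was derived, with IC50 instead for a few compounds. Values are means of three experiments.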

In experiment [2] the target is T1, cGMP-specific 3',5'-cyclic phosphodiesterase. Kind of experiment: Inhibitory activity against PDE5 from human corpus cavernosum.
Experiment [3] deals with Phosphodiesterase 2 and 5 (PDE2 and PDE5) (Homo sapiens) (UniProt O76074+O00408). As to the kind of experiment: Relative inhibition of PDE2 and PDE5 from human corpus cavernosum. In kind it is protein assay. Put shortly: (§1)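 Ratio of inhibition of a second human PDE to that of PDE5 from corpus cavernosum. PDE2 was from corpus cavernosum and PDE6 from retinal cone. Compounds were diluted in DMSO to 2% DMSO final. Ki was determined for each enzyme.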

For another experiment, the species on record is Homo sapiens. Kind of experiment: Relative inhibition of PDE6 from human retinal cone and PDE5 from human corpus cavernosum. In short, it runs like this: as §1
The next experiment concerns Canis familiaris. As to the kind of experiment: In vivo increased intracavernosal pressure in dogs after intravenous dose. In kind it is functional, Canis lupus familiaris. Put shortly: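 Ascending intravenous doses given at 40-min intervals after control responses were established. Intracavernosal pressure (ICP) was evoked 15 min after each dose by pelvic nerve electrical stimulation at the same setting. Effect was taken as the ICP area under the curve at each stimulation minus the control-response AUC.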

By IC50 is commonly meant the point on the concentration scale where inhibition reaches its midpoint. Read a low IC50 as higher potency. On to `O=C(c1ccc(-c2ccc(Cl)cc2[N+](=O)[O-])o1)N1CCc2c([nH]c3ccccc23)C1c1ccc2c(c1)OCO2` (stereo not given), for which, in experiment [1], the half-inhibitory concentration (IC50) came to 105 nM.

By Ki is commonly meant the equilibrium dissociation constant of an inhibitor or competing ligand from its target. A lower Ki goes with higher affinity. `Nc1ccc(-c2ccc(C(=O)N3CCc4c([nH]c5ccccc45)C3c3ccc4c(c3)OCO4)o2)cc1` (stereo not given) came in with a Ki in experiment [2] of 123 nM.

In experiment [2], `COc1ccc(-c2cnc(N3CCc4c([nH]c5ccccc45)C3c3ccc(OC)c(OC)c3)nc2)cc1` (stereo not given) registered a Ki greater than 10000 nM.

As for `COc1ccc(-c2cnc(N3CC(=O)c4c([nH]c5ccccc45)C3c3ccc4c(c3)OCO4)nc2)cc1OC` (stereo not given), the Selectivity in experiment [3] was 23000; in the experiment filed under Homo sapiens, 4.

With `Clc1ccc(-c2cnc(N3CCc4c([nH]c5ccccc45)C3c3ccc4c(c3)OCO4)nc2)cc1` (stereo not given), the affinity in experiment [2] corresponds to a Ki of 126 nM. That is a sub-micromolar value.

Regarding `Cc1ccc(-c2cnc(N3CCc4c([nH]c5ccccc45)C3c3ccc4c(c3)OCO4)nc2)cc1` (stereo not given), affinity in experiment [2] was put at a Ki of 543 nM.

In experiment [1], `O=C(O)CCCC(=O)Nc1cccc(-c2ccc(C(=O)N3CCc4c([nH]c5ccccc45)C3c3ccc4c(c3)OCO4)o2)c1` (stereo not given) displayed an IC50 of 95 nM.

Regarding `O=C(c1ccc(-c2cccc([N+](=O)[O-])c2)o1)N1CCc2c(sc3ccccc23)C1c1ccc2c(c1)OCO2` (stereo not given), in experiment [2], the Ki was greater than 5000 nM.

`CS(=O)(=O)c1ccc(-c2cnc(N3CCc4c([nH]c5ccccc45)C3c3ccc4c(c3)OCO4)nc2)c([N+](=O)[O-])c1` (stereo not given) came in with a Ki in experiment [2] of 132 nM.

Take `O=C(c1ccc(-c2cccc(C(F)(F)F)c2)o1)N1CCc2c([nH]c3ccccc23)C1c1ccc2c(c1)OCO2` (stereo not given): the Ki in experiment [2] amounted to 126 nM.

With `COc1ccc(-c2cnc(N3CCc4c([nH]c5ccccc45)C3c3ccc4c(c3)OCO4)nc2)cc1` (stereo in doubt; 8a), in experiment [2], the Ki came to 246 nM.

In experiment [1], `O=C(c1ccc(-c2ccc(Cl)cc2[N+](=O)[O-])o1)N1CCc2c([nH]c3ccccc23)[C@@H]1c1ccc2c(c1)OCO2` showed an IC50 greater than 10000 nM.

Consider `COc1ccc(-c2cnc(N3CCc4c([nH]c5ccccc45)C3c3ccc4c(c3)CCO4)nc2)cc1` (stereo in doubt; 8f), for which the Ki in experiment [2] was found to be 189 nM. In other words, the sub-micromolar range.

As for `O=C(c1ccc(-c2ccc(Cl)cc2[N+](=O)[O-])o1)N1CCc2c([nH]c3ccccc23)[C@H]1c1ccc2c(c1)OCO2`, in experiment [1], the IC50 was determined as 67 nM.

Consider `O=C(c1ccc(-c2ccccc2[N+](=O)[O-])o1)N1CCc2c([nH]c3ccccc23)C1c1ccc2c(c1)OCO2` (stereo not given), for which, in experiment [2], the affinity, expressed as Ki, was 219 nM.

Regarding `COc1ccc(-c2cnc(N3CCc4c([nH]c5ccccc45)C3c3ccc4c(c3)CCO4)nc2)cc1` (stereo in doubt; 15f), in experiment [2], the Ki was 188 nM.

With `CN1CCN(C(=O)c2ccc(-c3ccc(C(=O)N4CCc5c([nH]c6ccccc56)C4c4ccc5c(c4)CCO5)o3)cc2)CC1` (stereo not given), the Selectivity was greater than 10000 in experiment [3] and 119 in the experiment listed under Homo sapiens. In experiment [2], this molecule showed a Ki of 8.11 nM.

As for `Cc1ncc(-c2cnc(N3CCc4c([nH]c5ccccc45)C3c3ccc4c(c3)CCO4)nc2)n1C` (stereo not given), the figures for the Selectivity (in experiment [3]; in the experiment filed under Homo sapiens) were greater than 4000 and 187, respectively.

Consider `CC(=O)Nc1ccc(-c2ccc(C(=O)N3CCc4c([nH]c5ccccc45)C3c3ccc4c(c3)OCO4)o2)cc1` (stereo not given), for which, in experiment [2], the Ki worked out at 64.2 nM. This lies in the double-digit nanomolar range.

In turn, `Oc1ccc(-c2cnc(N3CCc4c([nH]c5ccccc45)C3c3ccc4c(c3)CCO4)nc2)cc1` (stereo not given) yielded a Ki in experiment [2] of 154 nM.

In experiment [2], `O=C(c1ccc(-c2cccc([N+](=O)[O-])c2)o1)N1CCc2c([nH]c3ccccc23)C1c1ccc2c(c1)OCO2` (stereo not given) came in with a Ki of 130 nM.

With `O=C(c1ccc(-c2ccccc2)o1)N1CCc2c([nH]c3ccccc23)C1c1ccc2c(c1)OCO2` (stereo not given), 750 nM corresponded to half-maximal inhibition in experiment [1] (IC50).

Regarding `FC(F)(F)c1cccc(-c2ccc(CN3CCc4c([nH]c5ccccc45)C3c3ccc4c(c3)OCO4)o2)c1` (stereo not given), the affinity in experiment [2] corresponds to a Ki of 850 nM.

Consider `O=C(c1ccc(-c2ccc([N+](=O)[O-])cc2)o1)N1CCc2c([nH]c3ccccc23)C1c1ccc2c(c1)OCO2` (stereo not given), for which the affinity in experiment [2], expressed as Ki, was 77.5 nM.

One may read the ED50 as the dose at which the effect has come halfway, by size or by number of responders. Low values mean an effect at a small dose, high ones a need for a large dose. Take `CCCc1nn(C)c2c(=O)[nH]c(-c3cc(S(=O)(=O)N4CCN(C)CC4)ccc3OCC)nc12`: the ED50 in the experiment on Canis familiaris was found to be 0.0051 mg/kg.

Molecule `COc1ccc(-c2cnc(N3CCc4c([nH]c5ccccc45)C3c3ccc4c(c3)OCO4)nc2)cc1` (stereo in doubt; 15a) registered an inhibition constant (Ki) in experiment [2] of 246 nM.

Consider `O=C(c1ccc(-c2ccccn2)o1)N1CCc2c([nH]c3ccccc23)C1c1ccc2c(c1)CCO2` (stereo not given), for which the results for the Selectivity (in experiment [3]; in the experiment filed under Homo sapiens) were 308 and 32, respectively. This molecule also displayed a Ki in experiment [2] of 32.3 nM.

In the experiment on Canis familiaris, `COc1ccc(-c2cnc(N3CC(=O)c4c([nH]c5ccccc45)C3c3ccc4c(c3)OCO4)nc2)cc1` (stereo not given) showed an ED50 of 0.173 mg/kg. Also, affinity in experiment [2] was put at a Ki of 18 nM.

Take `O=C(O)CCCC(=O)Nc1ccc(-c2ccc(C(=O)N3CCc4c([nH]c5ccccc45)C3c3ccc4c(c3)OCO4)o2)cc1` (stereo not given): 100 nM corresponded to half-maximal inhibition in experiment [1] (IC50).

`CC(=O)Nc1cccc(-c2ccc(C(=O)N3CCc4c([nH]c5ccccc45)C3c3ccc4c(c3)OCO4)o2)c1` (stereo not given) displayed a Ki in experiment [2] of 50.6 nM.

`Nc1cccc(-c2ccc(C(=O)N3CCc4c([nH]c5ccccc45)C3c3ccc4c(c3)OCO4)o2)c1` (stereo not given) registered a Ki in experiment [2] of 179 nM.

In experiment [2], `COc1ccc(-c2cnc(N3CC(O)c4c([nH]c5ccccc45)C3c3ccc4c(c3)OCO4)nc2)cc1OC` (stereo not given) showed a Ki greater than 100 nM.

The molecule `c1ccc2c3c([nH]c2c1)C(c1ccc2c(c1)CCO2)N(c1ncc(-c2ccc(OCCN4CCCC4)cc2)cn1)CC3` (stereo not given) registered a Ki in experiment [2] greater than 1000 nM.
